# KCNK9 block – inhibitors of human KCNK9 two-pore domain potassium channel; Q9NPC2; HEK293 KCNK9, FluxOR thallium flux fluorescence; stronger effect = lower value; B-score at 10 µM; actives 1.2% (n = 310,000); AID 488922;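 active means ratio B-score over 3 SD below the library mean, with starting fluorescence within 5 SD of its mean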;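 further: negative B-score means less thallium flux so channel inhibition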
# Target sequence (Q9NPC2 whole entry, looked up, the tested form may be a part): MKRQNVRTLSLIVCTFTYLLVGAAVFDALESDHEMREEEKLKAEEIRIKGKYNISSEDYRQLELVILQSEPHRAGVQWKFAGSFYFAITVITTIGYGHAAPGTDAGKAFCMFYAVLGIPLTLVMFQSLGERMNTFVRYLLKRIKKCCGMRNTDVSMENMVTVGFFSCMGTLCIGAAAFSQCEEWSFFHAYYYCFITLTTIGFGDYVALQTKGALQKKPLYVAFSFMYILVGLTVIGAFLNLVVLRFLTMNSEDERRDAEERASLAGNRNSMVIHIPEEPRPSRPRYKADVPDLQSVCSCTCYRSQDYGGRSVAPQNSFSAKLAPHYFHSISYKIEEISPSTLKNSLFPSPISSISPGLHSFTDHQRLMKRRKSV
# hERG protect – shields human hERG channel from block by proarrhythmic agents | actives 0.51% (n = 310,000) | AID 1511 | activation (rescue from dofetilide block), less the hit threshold, % at 10 µM | CHO-hERG, FluxOR thallium flux, dofetilide IC70 present;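 active means activation above the mean of controls blocked by dofetilide plus 5 SD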;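 further: thallium influx through hERG after potassium depolarization seen as dye fluorescence rise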
# KCNQ1 act – human KCNQ1 channel potentiation or activation | P51787 | CHO-K1 KCNQ1, thallium flux FluxOR fluorescence; stronger effect = higher value | B-score at 10 µM | actives 0.35% (n = 310,000);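 active means fluorescence ratio B-score, a plate-corrected score, at least three library SD, with initial intensity B-score within 5 SD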
#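 Medium – assay buffer, equal DMSO in all wells · Material – CHO-K1 cell line with stable KCNQ1 potassium channel expression · Signal – kinetic FluxOR thallium fluorescence, 10-s 1-Hz baseline, 110-s post-stimulus read · Compound – single concentration per compound, DMSO matched to controls · Schedule – 37 °C overnight plating, 90-min dark dye load, 20-min compound pretreatment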
# KCNK3 inh – human KCNK3 channel inhibition, primary screen. O14649. actives 0.84% (n = 340,000). B-score at 10 µM. CHO-KCNK3 thallium flux, FluxOR fluorescence; stronger effect = lower value. AID 602410;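 active means B-score under library mean minus 4 SD, starting fluorescence ratio at most library mean plus 5 SD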;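 further: more negative B-score means stronger inhibition of thallium flux through KCNK3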
# KCNQ1 block – inhibitors of human KCNQ1 potassium channel | P51787 | CHO-K1 KCNQ1, FluxOR thallium flux fluorescence; stronger effect = higher value | B-score at 10 µM | actives 1.3% (n = 310,000);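 active means compounds whose thallium flux B-score, printed positive for inhibition, exceeds three library SD while starting fluorescence stays within three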;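 further: channel opened by potassium depolarization with thallium stimulus after 20 min compound exposure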
# * = called active by the depositor; i = inactive; / = not tested or not shown. This is a sample that favours compounds with a hit; in the whole collection about 3.1% have one here.
SMILES,KCNK9 block,hERG protect,KCNQ1 act,KCNK3 inh,KCNQ1 block
CCCCNS(=O)(=O)c1ccc2nc(SCC(=O)Nc3sccc3C#N)[nH]c2c1,i,-23.5,i,i,11*
CCN1CCN(Cc2c(O)ccc3c2O/C(=C\C=C\c2ccccc2OC)C3=O)CC1,i,-31.4,i,i,6*
COc1ccccc1Cn1c(/C=C/c2ccccc2)nc2ccccc21,-7*,-7.1,i,i,i
O=C(NCc1c[nH]c2ccccc12)c1ccccc1,i,-4.2,i,i,i
Cc1ccc(S(=O)(=O)Nc2cccc3c2O[C@H](CN(C)C(=O)Nc2cccc4ccccc24)[C@H](C)CN([C@H](C)CO)C3=O)cc1,/,/,/,i,/
COc1ccc(NC(=O)c2ccc(NCC3CCCO3)c([N+](=O)[O-])c2)cc1 (stereo unspecified),i,-3.1,i,i,i
Cc1ccc(NC(=O)c2ccc3c(c2)CCN3S(C)(=O)=O)c(C)c1,i,5.3*,i,i,i
CCn1nc(C(=O)Nc2ccccc2C)c(Cl)c1Cl,i,-6.6,i,i,i
O=C(CSc1nc(-c2ccc(Cl)cc2)cs1)Nc1cccc([N+](=O)[O-])c1,i,-16.8,i,i,6*
CC1=CC2=NC(=O)/C(=C\c3cccn3CCOc3cccc(C)c3)C(=N)N2O1,-6.98*,-14.5,i,i,i
Cc1ccc(NC(=O)c2c(C(F)(F)F)nn(C)c2Cl)cc1C,i,-7.3,i,i,i
CC(C)=CCOc1ccc2c(C)c(CC(=O)N3C[C@H]4C[C@@H](C3)c3cccc(=O)n3C4)c(=O)oc2c1C,i,-15.9,i,i,i
O=C1NC(=Nc2ccccc2Cl)S/C1=C\c1cccc([N+](=O)[O-])c1O,i,-13.3,i,i,6*
CCOC(=O)c1c(NC(=O)C(C)N2CCN(C(=O)c3ccco3)CC2)sc2c1CCCC2 (stereo unspecified),i,-17.4,15*,i,i
Cc1cc(C)c(C)c(S(=O)(=O)N2CCN(c3ccccn3)CC2)c1C,i,-9.0,i,i,i
O=c1c(Cl)c(Cl)cnn1Cc1nnc(-c2ccccc2Br)o1,i,-14.2,27*,i,i
CCCN(CCC)C(=O)CSc1nc2c(sc(=S)n2-c2ccc(OCC)cc2)c(=O)[nH]1,i,-8.9,i,i,7*
CC1(C)Cc2c(ccc3ccccc23)C2=C(C(=O)N3CCCC3)C(=O)C(=O)N21,i,5.1*,i,i,i
COc1ccc(C(=O)N2CCN(C3CCCCC3)CC2)cc1OC,i,-4.8,i,i,i
Nc1ccc2c3c(cccc13)C(=O)N(c1ccccc1)C2=O,i,-42.0,i,i,i
Cc1ccc(-c2noc(N=O)c2NO)cc1,-7.05*,-16.9,i,i,i
O=[N+]([O-])c1ccc(NC(=S)NCCc2ccccc2)cc1,i,-18.9,i,i,6*
CC(C)c1ccc(/C=C2\Oc3c(ccc(O)c3CN3CCN(C)CC3)C2=O)cc1,i,-20.8,i,i,i
Cc1cccc(-c2nc(CS(=O)CC(=O)NCc3cccs3)c(C)o2)c1 (stereo unspecified),i,-11.5,i,i,i
Cc1c(C(=O)Nc2ccccc2[N+](=O)[O-])csc1-c1ccccc1,-6.69*,-16.4,i,i,i
SMILES,KCNK9 block,hERG protect,KCNQ1 act,KCNK3 inh,KCNQ1 block
Cc1ccc(C)c(NC(=O)COC(=O)COc2cccc3c2OC(C)(C)C3)c1,i,-13.6,i,i,i
O=Nc1c(O)n(Cc2cccc(Cl)c2)c2ccccc12,i,-17.9,i,i,i
CC(=O)OCC1=C(C(=O)O)N2C(=O)C(NC(=O)C(C)Cn3nc(C)c(Cl)c3C)C2SC1 (stereo unspecified),i,5.6*,i,i,i
Cc1cccc(N2C(=O)C3CCCN3C2=S)c1C (stereo unspecified),/,/,/,i,/
C=C(C)COc1ccc(-c2nc(N)ncc2Oc2ccccc2OC)c(O)c1,/,/,/,-9.22*,/
CCSc1nsc(NC(=O)Nc2ccccc2F)n1,i,-6.8,i,i,i

# Screening data as filed in PubChem BioAssay.
